Results as given in ChEMBL document CHEMBL4028901, “Novel Antitubercular 6-Dialkylaminopyrimidine Carboxamides from Phenotypic Whole-Cell High Throughput Screening of a SoftFocus Library: Structure-Activity Relationship and Target Identification Studies” (J Med Chem, 2017).
Converted amounts (≈) assume the structure as drawn. The source made the active and inactive calls. The calls are words filed in the database; no cut-off is given here.

How the values were obtained:
[1] = test system: Mycobacterium tuberculosis variant bovis BCG; assay: Binding affinity to Mycobacterium bovis BCG Rv3169 using sepharose beads derivatized with 6-((3-aminopropyl)(benzyl)amino)-N-(4-(4-methylpiperazin-1-yl)phenyl)pyrimidine-4-carboxamide by LC-MS/MS based chemoproteomics assay
Outline: (§1)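 BCG lysate (0.25 mg) pre-incubated with compound or DMSO, then bound to probe-derivatized sepharose beads (0.04 mM) for 1 h at 4 °C. Six compound concentrations used, top 30 μM with 1:4 steps. Includes vehicle duplicates and rebinding duplicates to measure depletion. Bound proteins eluted and quantified by TMT LC-MS/MS. Apparent Kd corrected for depletion by the beads.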

[2] = test system: Mycobacterium tuberculosis variant bovis BCG; assay: Binding affinity to Mycobacterium bovis BCG Rv3768 using sepharose beads derivatized with 6-((3-aminopropyl)(benzyl)amino)-N-(4-(4-methylpiperazin-1-yl)phenyl)pyrimidine-4-carboxamide by LC-MS/MS based chemoproteomics assay; outline: as §1
[3] = Binding affinity to Mycobacterium bovis BCG Rv3169; parameters: species or system Mycobacterium tuberculosis variant bovis BCG; settings: read-out: Kd(app)
[4] = Binding affinity to Mycobacterium bovis BCG Rv3768; parameters: species or system Mycobacterium tuberculosis variant bovis BCG; settings: read-out: Kd(app)
[5] = test system: Mycobacterium tuberculosis; assay: Antibacterial activity against GFP-fused Mycobacterium tuberculosis H37RvMA expressing QcrB mutant grown in 7H9/GLU/ADC medium measured on day 7 and day 14 post inoculation by fluorescence plate reader assay; type: functional
Outline: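 Mtb::gfp strains (H37RvMa::pMSP12GFP background), two-fold dilutions 20–0.039 µM in 7H9 with Tween-80, glycerol and ADC, or in GAST-Fe pH 6.6, at 5% final DMSO. Cultures grown to OD600 ~0.6 and diluted 1:500 (7H9) or 1:100 (GAST/Fe). […] Data normalised to rifampicin and DMSO controls; MIC90 taken from dose-response curves.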

Q: With O=C(Nc1ccccc1)c1ccc(=O)n(Cc2ccc(F)cc2)c1 as the compound, how does the Activity [1] read?
A: inactive

Q: What about the Activity [2] of the same compound?
A: inactive

Q: Which results are given for CN1CCN(c2ccc(NC(=O)c3cc(N(C)Cc4ccc(C(F)(F)F)cc4)ncn3)cc2)CC1?
A: Kd [3]: 0.61 to 0.69 µM; Kd [4]: 2.1 to 3.8 µM; Activity [1]: Active; Activity [2]: Active

Q: With COc1ccc(NC(=O)c2cc(N(C)Cc3ccccc3)ncn2)cc1 as the compound, how does the MIC99 [5] read?
A: 20 µM (≈ 6.97 µg/mL)
